# Assay outcomes (PubChem BioAssay)
# Autophagy mod: modulators of autophagy; MEF GFP-LC3 puncta imaging; test concentration mostly 10 µM; calls only at 10 µM (by protocol); 0.98% of 190,000 active;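 active = percentage of spot-positive cells more than 3 SD above its plate mean, without a fluorescence outlier flag or 80% toxicity; inconclusive = no clear call, values can overlap the other calls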;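 also: spot-positive cell cutoff set from DMSO-treated cells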
# Redox H2O2 prof: compounds producing H2O2 with reducing agent – biochemical, NIH compound library profiling, artefact control for MLSCN library redox annotation, primary screen; DTT-dependent redox cycling H2O2, phenol red/HRP absorbance; 100% = 100 µM peroxide control, 0% = buffer; activation, % at 10 µM; 0.03% of 200,000 active;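 active = activation of at least 50% relative to the plate's high and low controls in the primary single-dose screen; inactive = activation below 50%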;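 also: compound incubated with DTT at 0.8 mM final as the reducing agent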
# Cl transport mod: modulates chloride dependent transport by human KCC2; Q9H2X9; KCC2 cells, thallium flux FluoZin-2 fluorescence; B-score of Tl+ flux slope (higher = more flux/activation; lower = inhibition) at 10 µM; 2.2% of 190,000 active; AID 1456;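 active = thallium flux slope and its plate-corrected score both differing from the plate sample mean at a set confidence after two filtering rounds, in either direction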;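 also: slope of fluorescence scaled to starting intensity during 10 to 20 s after thallium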
# Dynein transport: dynein cargo transport inhibition | 3617.4 mouse cells, GR-EGFP nuclear translocation imaging; test concentration mostly 20 µM; stimulated with dexamethasone, 1 µM; hits give low values | 0.47% of 220,000 active | z-score, hits read low;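 active = plate z-score of nuclear minus cytoplasmic receptor signal below a set negative limit, without overly bright fluorescence or cell loss, cut at about -3.5 in these data, passing the limit was not always enough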;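 also: z-score of nuclear minus cytoplasmic ring GR-EGFP intensity difference per well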
#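 Buffer or medium: tet-free, stripped-serum medium; Also added: dexamethasone, 1.0 µM final; Technique: high-content fluorescence imaging after fixation; Times: 48 h induction, 1 h compound, 30 min dex at 37 °C; Read-out: per-cell GR-EGFP intensity, nucleus versus surrounding cytoplasmic ring, well-averaged.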
# ROMK mod: modulators of human ROMK potassium channel; B-score at 10 µM; 2% of 130,000 active; P48048; Tet-inducible ROMK, thallium flux fluorescence; actives lie on both sides;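 active = signal ratio slope over the read window, or its plate-corrected B-score, at least 3 SD from the plate mean, either direction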;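 also: B-score of the F/F0 ratio slope over 7 to 12 s after thallium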
# Target sequence (P48048 whole entry, looked up): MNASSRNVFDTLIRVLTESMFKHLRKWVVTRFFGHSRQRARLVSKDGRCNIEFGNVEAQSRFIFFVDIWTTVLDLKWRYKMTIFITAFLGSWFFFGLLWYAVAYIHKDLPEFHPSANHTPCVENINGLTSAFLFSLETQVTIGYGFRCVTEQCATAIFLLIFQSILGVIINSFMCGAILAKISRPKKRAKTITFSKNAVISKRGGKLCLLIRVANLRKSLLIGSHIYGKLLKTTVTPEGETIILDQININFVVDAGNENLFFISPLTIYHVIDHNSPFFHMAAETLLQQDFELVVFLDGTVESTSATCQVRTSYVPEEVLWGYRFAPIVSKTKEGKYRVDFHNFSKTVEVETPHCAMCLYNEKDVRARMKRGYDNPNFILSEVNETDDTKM
# Dynein inh conf: dynein cargo transport inhibition, confirmation; shares compounds with Dynein transport; 3617.4 GR-EGFP nuclear translocation imaging, dexamethasone-induced; calls only at 20 µM; 69% of 1,000 active; AID 463116;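 active = inhibition of receptor movement into the nucleus at or above a set limit in both runs, with normal cell brightness and cell count; inconclusive = limit reached in only one run, brightness and count normal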;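 also: dexamethasone at 1 µM final in well for 30 min; nuclear minus cytoplasmic GR-EGFP mean intensity difference in channel 2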
# KCC2 secondary: confirmation of human KCC2 transport modulators. shares compounds with Cl transport mod. HEK293-KCC2, thallium flux, FluoZin2 fluorescence; hits give high values. normalised thallium flux (F/F0 slope) at 10 µM. 15% of 3,700 active. AID 1713;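 active = thallium flux slope above the same plate's solvent-only control mean plus 3 SD; inconclusive = the two replicate wells disagree; inactive = no significant difference from solvent-only control wells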
# KCC2 bumet counter: thallium flux persisting under bumetanide in KCC2 cells, counter-screen secondary assay. shares compounds with Cl transport mod. HEK293-KCC2 + bumetanide/ouabain, thallium flux FluoZin2; hits give high values. normalized thallium flux at 10 µM. 49% of 3,700 active. AID 1714;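 active = thallium entry rate above the same plate's blocked-transporter control wells by more than 3 SD; inconclusive = the two repeat wells disagree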;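 also: raw slope of fluorescence over initial fluorescence between 10 and 20 s after thallium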
# KCC2 sec2: confirmation of human KCC2 transport modulators; HEK293-KCC2, thallium flux FluoZin2 fluorescence; actives lie on both sides; F/F0 rise rate, 10–20 s post-thallium; 23% of 3,700 active; normalized thallium flux at 10 µM; shares compounds with Cl transport mod; AID 1715;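 active = thallium flux slope more than 3 SD above or below the plate's solvent-only control mean, mostly below; inconclusive = the two repeat wells disagreed; inactive = no significant shift from solvent-only controls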;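 also: raw slope with 0.1% DMSO as baseline and bumetanide as block control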
# HEK293 Tl flux: acts in parental HEK cells, KCC2 counter-screen | HEK293 parental cells, thallium flux FluoZin2, ouabain; baseline-ratio fluorescence slope, 10–20 s after thallium | shares compounds with Cl transport mod | 46% of 3,700 active | thallium flux rate (normalised fluorescence) at 10 µM;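 active = thallium flux rate significantly above the same plate's solvent-only control wells, beyond their mean plus 3 SD; inconclusive = the two replicate wells gave conflicting results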
# KCC2 retest ouab: modulates human KCC2 on retest with ouabain. HEK293-KCC2, thallium flux FluoZin2 fluorescence; bidirectional: low = inhibitor, high = activator. 48% of 3,700 active. raw Tl+ flux slope (below DMSO = inhibition, above = activation) at 10 µM. shares compounds with Cl transport mod;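 active = thallium flux slope beyond 3 SD from same-plate DMSO control mean in most replicates, usually higher, sometimes lower; inconclusive = repeat tests gave conflicting results; inactive = no significant difference from controls in most replicates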;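 also: slope of initial-normalized fluorescence between seconds 10 and 20 after thallium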
# HEK293 Tl flux2: acts in parental HEK cells, second KCC2 counter-screen. 33% of 3,700 active. AID 1718. shares compounds with Cl transport mod. thallium flux slope at 10 µM. HEK293 parental, thallium flux FluoZin-2 fluorescence slope;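 active = thallium flux slope above the same plate's solvent-control mean plus 3 SD in both duplicate wells; inconclusive = duplicate wells that disagreed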;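 also: run without ouabain in cells lacking the KCC2 cotransporter; slope of fluorescence scaled to its starting value between 10 and 20 s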
# * hit, by the source's call; i = inactive; ? = inconclusive; · = no result given; + = active, no number. Most compounds without a hit are left out; they make up all but 4.1% or so of the library.
SMILES,Autophagy mod,Redox H2O2 prof,Cl transport mod,Dynein transport,ROMK mod,Dynein inh conf,others
CC1(C(=O)NC(=S)N(Cc2ccccc2)c2ccccn2)CC1(Cl)Cl (stereo unspecified),i,0,-0.82,-0.66,-0.65,·,
CC(/C=N/n1c(COc2ccccc2)n[nH]c1=S)=C\c1ccco1,·,·,121*,-4*,·,i,KCC2 secondary=0.015*;KCC2 bumet counter=0.17*;KCC2 sec2=0.034;HEK293 Tl flux=0.055*;KCC2 retest ouab=0.046*;HEK293 Tl flux2=0.014*
CCN(CC)c1ccc(N=Cc2ccc([N+](=O)[O-])o2)cc1,i,-1,-1.1,-3.8*,-0.47,?,
CS(=O)(=O)N1N=C(c2ccccc2)CC1c1ccc2c(c1)OCO2 (stereo unspecified),i,0,-0.28,-7.8,-0.76,i,
N#CC1=C(N)OC2=C(CC/C2=C\c2ccccc2Cl)C1c1ccccc1Cl (stereo unspecified),i,1,0.61,-0.03,·,·,
CC(C)CCn1c(=O)c2ccccc2n2c(CCl)nnc12,i,0,-0.42,-4.5*,-1.6,+,
CCOC(=O)c1c(C)n2c3c(cc(C)cc13)CCC2,i,-1,-0.2,0.3,-0.45,·,
COc1cc(CN2CCNC(=O)C2CC(=O)N2CCCO2)cc(OC)c1 (stereo unspecified),i,-2,0.58,-0.28,·,·,
COc1cccc(F)c1C(C[N+](=O)[O-])c1c(N)n(C)c(=O)n(C)c1=O (stereo unspecified),·,·,-0.78,-3.6*,-0.12,+,
O=C(Cn1cnc2c(oc3ccccc32)c1=O)N1CCCc2ccccc21,i,0,-0.26,-0.86,-0.84,·,
CCCc1ccc(C(=O)/C=C/N(C)C)cc1,i,1,1,0.072,1.4,·,
CC(C)N1CCNCC1,i,0,0.41,0.58,-0.73,·,
CCCCNc1c2c3c(cccc3n(C)c1=O)C(=O)c1ccccc1-2,i,1,i,-5.1*,·,+,
O=C(NCc1ccccn1)c1ccc(Cn2c(=S)[nH]c3ccc(Br)cc3c2=O)cc1,i,-1,2,-0.91,0.06,·,
Cc1ccc(NC(=O)CN(C)C(=O)CSc2nc3ccccc3c(=O)n2Cc2ccco2)cc1,i,2,2.5,-0.85,·,·,
CCn1c(/C=C/N(C(C)=O)c2ccccc2)[n+](CC)c2ccc(Cl)cc21,i,0,-0.034,-0.051,0.028,·,
Cc1c(NC(=O)c2ccc(-c3cccc([N+](=O)[O-])c3)o2)c(=O)n(-c2ccccc2)n1C,i,0,0.49,-0.59,0.014,·,
CCOC(=O)C1C(=O)C=C(/C=C/c2ccc(N(C)C)cc2)CC1c1ccccc1 (stereo unspecified),+,2,-1.4,-9.9,·,i,
Cc1c(NS(=O)(=O)c2ccc(N(C)C3CCCCC3)c([N+](=O)[O-])c2)c(=O)n(-c2ccccc2)n1C,i,-1,-2.6,-0.055,·,·,
CC1(C)COC(/C=C/c2ccc([N+](=O)[O-])cc2)=N1,i,-1,-0.23,-4.1*,-2,+,
Cn1c(=O)c(NCCc2ccccc2)c2c3c(cccc31)C(=O)c1ccccc1-2,?,2,i,-5.1*,·,+,
CCc1ccc2nc(SCC(=O)N3CCCCC3)c(C#N)cc2c1,i,2,1.1,0.26,·,·,
Cc1ccccc1N1C(=O)CC(Sc2nnc(-c3ccccc3)o2)C1=O (stereo unspecified),i,-1,·,-7.3*,0.068,+,
CN(C)CCCn1c(SCC(=O)N2c3ccccc3Sc3ccccc32)nc2ccccc2c1=O,i,0,1.2,-4.2*,·,i,
O=C(O)CC12CC3CC(C1)CC(n1ncc(NCc4ccc5c(c4)OCO5)c(Cl)c1=O)(C3)C2,i,0,-0.58,-0.17,0.81,·,
SMILES,Autophagy mod,Redox H2O2 prof,Cl transport mod,Dynein transport,ROMK mod,Dynein inh conf,others
CCOC(=O)CC1C(=O)NCCN1c1nc2ccc(C)cn2c(=O)c1/C=C1\SC(=S)N(CC(C)C)C1=O (stereo unspecified),·,·,-5.2*,-4.2,·,i,KCC2 secondary=0.0035*;KCC2 bumet counter=0.00041*;KCC2 sec2=0.014*;HEK293 Tl flux=0.0033*;KCC2 retest ouab=0.0071*;HEK293 Tl flux2=0.0049*
CC(C)(C)C(=O)/C(=C/c1ccncc1)n1cncn1,i,0,0.59,-5.1*,-1.8,+,
N=c1n(CCN2CCCCC2)c2ccccc2n1CC(=O)c1ccc(Cl)c(Cl)c1,·,·,-0.063,-3.6*,·,i,
N#C/C(=C/c1ccc(N2CCCCCC2)o1)c1ccc(F)cc1,+,2,·,-3.8,·,i,KCC2 secondary=0.015;KCC2 bumet counter=?;KCC2 sec2=0.028;HEK293 Tl flux=?;KCC2 retest ouab=0.013*;HEK293 Tl flux2=0.0094
COc1ccc(-c2cc(N)n(S(=O)(=O)c3c(F)c(F)c(F)c(F)c3F)n2)cc1OC,i,0,·,-5.1*,-0.21,+,
COc1cc(C(F)(F)F)c(C(=O)NCc2cccc(Cl)c2)cn1,·,·,0.5,0.18,·,·,
COc1ccc(CCNC(=O)CSc2nnc(C(C)N(C)C)n2Cc2ccccc2)cc1OC (stereo unspecified),i,-1,0.78,0.16,0.3,·,
Cc1cc(N2CCCC2)c(F)cc1/C=C\[N+](=O)[O-],i,0,-1.4,-3.9,-1.7,+,
CCSc1nnc(-c2sc3nnc(-c4ccccc4)c(-c4ccccc4)c3c2N)o1,?,20,i,-7.4,·,i,
O=C(CNC(=O)c1ccccc1)NC1(C(=O)NC2CCCCC2)CCCCC1,i,0,0.85,0.063,-0.32,·,
COCCN(C(=O)CCl)C(C(=O)NC1CCCCC1)c1ccccc1C (stereo unspecified),i,0,-0.86,-4.4*,-0.84,+,
O=C(Nc1ccc(N2CCOCC2)c(Cl)c1)c1ccc([N+](=O)[O-])o1,i,0,0.64,-4.5*,-0.37,+,
